Data reported in ChEMBL document CHEMBL4052819 (2017).
Converted amounts (≈) assume the structure as drawn. The source made the active and inactive calls. The calls are words filed in the database; no cut-off is given here. Non-standard residues stand in square brackets, D forms with d. Residues, ends and D or L forms follow the SMILES beside them. Cha = N[C@@H](CC1CCCCC1)C(=O)O; Dab = NCC[C@H](N)C(=O)O

Experiments:
Enterococcus faecium = assay: Antibacterial activity against Enterococcus faecium ATCC 19434 after 18 to 20 hrs by broth microdilution method; format: functional
Procedure, shortened: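 Broth microdilution in tryptic soy broth: 2-fold dilutions mixed 1:1 with ~1.5 × 10^5 CFU/mL inoculum, final 0.5–32 μg/mL; 37 °C, 18–20 h. MIC taken as lowest concentration giving no visible growth. At least three independent experiments, one replicate each.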

Staphylococcus aureus [1] = assay: Antibacterial activity against methicillin-resistant Staphylococcus aureus ATCC 43300 after 18 to 20 hrs by broth microdilution method; format: functional
Procedure, shortened: (§1)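 Broth microdilution in tryptic soy broth: 2-fold dilutions mixed 1:1 with ~1.5 × 10^5 CFU/mL bacterial suspension in TSB, final 0.5–32 μg/mL, 37 °C for 18–20 h. MIC = lowest concentration with no visible growth. At least three independent experiments, one replicate each.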

Acinetobacter baumannii [2] = assay: Bactericidal activity against Acinetobacter baumannii ATCC 19606; format: functional; details: ATCC 19606 = CIP 70.34 = JCM 6841, read-out: MBC99.9
Procedure, shortened: (§2)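 MBC from MIC plates at end point: 50 μL from each well with no visible growth plated on tryptic soy agar and counted. MBC taken as lowest concentration giving ≥99.9% fall in viable count relative to initial inoculum. Three independent experiments, one replicate each.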

Escherichia coli [3] = assay: Bactericidal activity against Escherichia coli ATCC 25922; format: functional; details: read-out: MBC99.9; procedure, shortened: as §2
Klebsiella pneumoniae [4] = assay: Bactericidal activity against Klebsiella pneumoniae ATCC 13883; format: functional; details: read-out: MBC99.9; procedure, shortened: as §2
Pseudomonas aeruginosa [5] = assay: Bactericidal activity against Pseudomonas aeruginosa ATCC 27853; format: functional; details: read-out: MBC99.9; procedure, shortened: as §2
Staphylococcus aureus [6] = assay: Bactericidal activity against methicillin-resistant Staphylococcus aureus ATCC 43300; format: functional; details: read-out: MBC99.9
Procedure, shortened: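 MBC taken at the end of the MIC test: 50 μL from each well without visible growth plated on tryptic soy agar. MBC = lowest concentration giving ≥99.9% reduction in viable cells relative to the initial inoculum. Three independent experiments, one replicate each.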

Pseudomonas aeruginosa [7] = assay: Bactericidal activity against Pseudomonas aeruginosa ATCC 27853 at 16 ug/ml after 2 hrs by time-kill assay relative to control; format: functional
Procedure, shortened: (§3)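 Time-kill at 8, 16 and 32 μg/mL; survivors counted on tryptic soy agar at 0, 2, 4, 6 and 24 h. Three independent experiments, one replicate each.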

Pseudomonas aeruginosa [8] = assay: Bactericidal activity against Pseudomonas aeruginosa ATCC 27853 at 16 to 32 ug/ml after 24 hrs by time-kill assay; format: functional; procedure, shortened: as §3
Pseudomonas aeruginosa [9] = assay: Bactericidal activity against Pseudomonas aeruginosa ATCC 27853 at 8 ug/ml after 2 hrs by time-kill assay relative to control; format: functional; procedure, shortened: as §3
Staphylococcus aureus [10] = assay: Bactericidal activity against Staphylococcus aureus ATCC 29213 at 32 ug/ml after 4 hrs by time-kill assay relative to control; format: functional; procedure, shortened: as §3
Escherichia coli [11] = assay: Antibacterial activity against Escherichia coli ATCC 25922 after 18 to 20 hrs in presence of 95% serum by broth microdilution method; format: functional
Procedure, shortened: (§4)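 Same microdilution with human serum as medium: compound 2-fold diluted in 100% serum, mixed 1:1 with 90% serum holding ~1.5 × 10^5 CFU/mL, giving 95% serum and final 0.5–64 μg/mL. MIC read as no visible growth after incubation as for the broth test.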

Staphylococcus aureus [12] = assay: Antibacterial activity against Staphylococcus aureus ATCC 29213 after 18 to 20 hrs in presence of 95% serum by broth microdilution method; format: functional; procedure, shortened: as §4
Escherichia coli [13] = assay: Antibacterial activity against Escherichia coli ATCC 25922 in presence of 100% serum measured immediately post compound addition in serum by broth microdilution method; format: functional
Procedure, shortened: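 Serum stability: compound added to 100% human serum at final 64 μg/mL, held at 37 °C, sampled at 0, 6, 12 and 24 h. […] Residual activity compared with untreated control.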

Acinetobacter baumannii [14] = assay: Antibacterial activity against carbapenem-resistant Acinetobacter baumannii clinical isolate expressing beta-lactamase OXA-23, 24/40 after 18 to 20 hrs by broth microdilution method; format: functional; procedure, shortened: as §1
Enterobacter cloacae [15] = assay: Antibacterial activity against carbapenem-resistant Enterobacter cloacae clinical isolate expressing beta-lactamase NDM after 18 to 20 hrs by broth microdilution method; format: functional; procedure, shortened: as §1
Enterobacter cloacae [16] = assay: Antibacterial activity against carbapenem-resistant Enterobacter cloacae clinical isolate expressing beta-lactamase KPC-3, TEM1 after 18 to 20 hrs by broth microdilution method; format: functional; procedure, shortened: as §1
Escherichia coli [17] = assay: Antibacterial activity against carbapenem-resistant Escherichia coli clinical isolate expressing beta-lactamase NDM after 18 to 20 hrs by broth microdilution method; format: functional; procedure, shortened: as §1
Klebsiella pneumoniae [18] = assay: Antibacterial activity against carbapenem-resistant Klebsiella pneumoniae clinical isolate expressing beta-lactamase NDM, OXA-181 after 18 to 20 hrs by broth microdilution method; format: functional; procedure, shortened: as §1
Klebsiella pneumoniae [19] = assay: Antibacterial activity against carbapenem-resistant Klebsiella pneumoniae clinical isolate expressing beta-lactamase KPC after 18 to 20 hrs by broth microdilution method; format: functional; procedure, shortened: as §1
Escherichia coli [20] = assay: Antibacterial activity against polymyxin-resistant Escherichia coli UAMS-ECPR2 after 18 to 20 hrs by broth microdilution method; format: functional; procedure, shortened: as §1
Staphylococcus aureus [21] = assay: Antibiofilm activity against methicillin-resistant Staphylococcus aureus LAC established catheter-associated biofilm model at 20 times MIC after 72 hrs relative to control; format: functional
Pseudomonas aeruginosa [22] = assay: Antibiofilm activity against Pseudomonas aeruginosa ATCC 27853 established catheter-associated biofilm model at 40 times MIC after 72 hrs relative to control; format: functional
Pseudomonas aeruginosa [23] = assay: Bactericidal activity against Pseudomonas aeruginosa ATCC 27853 at 16 ug/ml after 60 mins in presence of LPS; format: functional
Procedure, shortened: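 P. aeruginosa at ~10^6 CFU/mL in TSB with E. coli O111:B4 LPS (final 10, 25, 50 or 100 μg/mL), then compound at final 16 μg/mL. Incubated 37 °C, 200 rpm, 60 min; survivors counted on TSA. Three independent experiments, one replicate each.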

Pseudomonas aeruginosa [24] = assay: Induction of cytoplasmic membrane depolarization in Pseudomonas aeruginosa ATCC 27853 at >= 16 ug/ml by DiSC3(5) probe-based fluorescence assay; format: functional
Staphylococcus aureus [25] = assay: Induction of cytoplasmic membrane depolarization in Staphylococcus aureus ATCC 29213 at >= 16 ug/ml by DiSC3(5) probe-based fluorescence assay; format: functional
Procedure, shortened: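 S. aureus ATCC 29213 grown in TSB at 37 °C with shaking (200 rpm) for ~5 h after 1/100 dilution of an overnight culture. Cells washed twice in 5 mM HEPES (pH 7.2) with 5 mM glucose and resuspended in the same buffer. Loaded with 0.5 μM DiSC3(5) for 15 min at room temperature, then 100 mM KCl added. Compound given at 8–64 μg/mL final. Fluorescence read at ex 622/em 670 nm. Three independent experiments, ANOVA with Tukey HSD.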

Staphylococcus aureus [26] = assay: Induction of cytoplasmic membrane damage in Staphylococcus aureus ATCC 29213 assessed as intracellular potassium ion release at 32 to 64 ug/ml by PBFI probe-based fluorescence assay; format: functional, cell-based
Procedure, shortened: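 Mid-log cells washed and suspended in 5 mM HEPES pH 7.2 + 5 mM glucose. PBFI K+ probe added at final 2 μM, then compound at final 8–64 μg/mL; fluorescence read at ex 346/em 505 nm. Three independent experiments; change in fluorescence analysed by ANOVA with Tukey HSD.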

Klebsiella pneumoniae [27] = assay: Antibacterial activity against polymyxin-resistant Klebsiella pneumoniae AR 0109 after 18 to 20 hrs by broth microdilution method

CC(C)C[C@H](NC(=O)[C@@H](Cc1ccccc1)NC(=O)[C@H](CCN)NC(=O)[C@H](Cc1ccccc1)NC(=O)[C@H](CCN)NC(=O)[C@@H](N)CC1CCCCC1)C(=O)N[C@@H](CCN)C(=O)N[C@H](CC(C)C)C(=O)N[C@@H](Cc1ccccc1)C(=O)N[C@@H](CO)C(N)=O (H-[Cha][Dab]F[Dab][dF]L[Dab][dL]FS-NH2)
MIC (Enterococcus faecium): 8 µg/mL (≈ 6.53 µM)
MIC (Staphylococcus aureus [1]): 4 µg/mL (≈ 3.26 µM)
MBC (Acinetobacter baumannii [2]): 4 to 8 µg/mL (≈ 3.26 to 6.53 µM)
MBC (Escherichia coli [3]): 8 to 16 µg/mL (≈ 6.53 to 13.1 µM)
MBC (Klebsiella pneumoniae [4]): 4 µg/mL (≈ 3.26 µM)
MBC (Pseudomonas aeruginosa [5]): 2 to 4 µg/mL (≈ 1.63 to 3.26 µM)
MBC (Staphylococcus aureus [6]): 8 µg/mL (≈ 6.53 µM)
Activity (Pseudomonas aeruginosa [7]): 3.7 deltalog10CFU/ml
Activity (Pseudomonas aeruginosa [8]): Active
Activity (Pseudomonas aeruginosa [9]): 2.2 deltalog10CFU/ml
Activity (Staphylococcus aureus [10]): 5.4 deltalog10CFU/ml
MIC (Escherichia coli [11]): 8 µg/mL
MIC (Staphylococcus aureus [12]): 32 µg/mL
MIC (Escherichia coli [13]): 4 to 8 µg/mL
MIC (Acinetobacter baumannii [14]): 0.5 µg/mL (≈ 0.408 µM)
MIC (Enterobacter cloacae [15]): 0.5 µg/mL (≈ 0.408 µM)
MIC (Enterobacter cloacae [16]): 0.5 µg/mL (≈ 0.408 µM)
MIC (Escherichia coli [17]): 0.5 µg/mL (≈ 0.408 µM)
MIC (Klebsiella pneumoniae [18]): 0.5 to 2 µg/mL (≈ 0.408 to 1.63 µM)
MIC (Klebsiella pneumoniae [19]): 1 to 2 µg/mL (≈ 0.816 to 1.63 µM)
MIC (Escherichia coli [20]): < 0.5 µg/mL
Activity (Staphylococcus aureus [21]): 5 deltalog10CFU/ml
Activity (Pseudomonas aeruginosa [22]): 2.6 deltalog10CFU/ml
Activity (Pseudomonas aeruginosa [23]): inactive
Activity (Pseudomonas aeruginosa [24]): Active
Activity (Staphylococcus aureus [25]): Active
Activity (Staphylococcus aureus [26]): Active
MIC (Klebsiella pneumoniae [27]): 4 to 8 µg/mL (≈ 3.26 to 6.53 µM)
